Assays:
Type in all cases: functional
NCI-H460 = assay: Anticancer activity against human NCI-H460 cells assessed as cell growth at 100 uM after 48 hrs by sulforhodamine B assay; details: NCI-H460, 48 h, read-out: Activity
MCF7 [1] = assay: Anticancer activity against human MCF7 cells assessed as cell growth at 100 uM after 48 hrs by sulforhodamine B assay; details: MCF7, 48 h, read-out: Activity
SF-268 [2] = assay: Anticancer activity against human SF268 cells assessed as cell growth at 100 uM after 48 hrs by sulforhodamine B assay; details: SF-268, 48 h, read-out: Activity
[3] = Growth inhibition of human […] cells after 48 hrs by sulforhodamine B assay; details: for TGI: read-out: pTGI (converted)
Summary of the method: (§1)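 NCI 60-human-tumor-cell-line panel, with compounds tested over a 5-log dose range. Values are taken from dose-response curves as log10 molar concentrations: GI50 is 50% net growth inhibition, TGI is total growth inhibition, and LC50 is 50% net cell death.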

SR = assay: Growth inhibition of human SR cells after 48 hrs by sulforhodamine B assay; details: for TGI: read-out: pTGI (converted)
Summary of the method: (§2)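 Run in the NCI 60-human-tumour-cell-line panel, tested over a 5-log dose range. Dose–response curves gave three values per cell line, each as a log10 molar concentration: GI50 (50% inhibition of net cell growth), TGI (total inhibition of net growth) and LC50 (50% net cell death). The mean graph midpoint is the arithmetic mean over all lines, with insensitive lines entered at the highest concentration tested.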

A549 = assay: Growth inhibition of human A549 cells after 48 hrs by sulforhodamine B assay; details: A549, 48 h; for TGI: read-out: pTGI (converted); summary of the method: as §1
NCI-H23 = assay: Growth inhibition of human NCI-H23 cells after 48 hrs by sulforhodamine B assay; details: NCI-H23, 48 h; for TGI: read-out: pTGI (converted); summary of the method: as §1
NCI-H322M = assay: Growth inhibition of human NCI-H322M cells after 48 hrs by sulforhodamine B assay; details: for TGI: read-out: pTGI (converted); summary of the method: as §1
COLO 205 = assay: Growth inhibition of human COLO205 cells after 48 hrs by sulforhodamine B assay; details: COLO 205, 48 h; for TGI: read-out: pTGI (converted); summary of the method: as §1
HCT-116 = assay: Growth inhibition of human HCT116 cells after 48 hrs by sulforhodamine B assay; details: HCT-116, 48 h; for TGI: read-out: pTGI (converted); summary of the method: as §1
SW-620 = assay: Growth inhibition of human SW620 cells after 48 hrs by sulforhodamine B assay; details: SW-620, 48 h; for CC50: read-out: pLC50 (the source's name) (converted); for TGI: read-out: pTGI (converted); summary of the method: as §2
SF-268 [4] = assay: Growth inhibition of human SF268 cells after 48 hrs by sulforhodamine B assay; details: SF-268, 48 h; for TGI: read-out: pTGI (converted); summary of the method: as §1
SF-295 = assay: Growth inhibition of human SF295 cells after 48 hrs by sulforhodamine B assay; details: SF-295, 48 h; for TGI: read-out: pTGI (converted); summary of the method: as §1
SNB-19 = assay: Growth inhibition of human SNB19 cells after 48 hrs by sulforhodamine B assay; details: SNB-19, 48 h; for TGI: read-out: pTGI (converted); summary of the method: as §2
U-251 = assay: Growth inhibition of human U251 cells after 48 hrs by sulforhodamine B assay; details: U-251, 48 h; for TGI: read-out: pTGI (converted); summary of the method: as §2
LOX IMVI = assay: Growth inhibition of human LOXIMVI cells after 48 hrs by sulforhodamine B assay; details: for TGI: read-out: pTGI (converted); summary of the method: as §1
SK-MEL-2 = assay: Growth inhibition of human SK-MEL-2 cells after 48 hrs by sulforhodamine B assay; details: SK-MEL-2, 48 h; for CC50: read-out: pLC50 (the source's name) (converted); for TGI: read-out: pTGI (converted); summary of the method: as §1
SK-MEL-28 = assay: Growth inhibition of human SK-MEL-28 cells after 48 hrs by sulforhodamine B assay; details: SK-MEL-28, 48 h; for CC50: read-out: pLC50 (the source's name) (converted); for TGI: read-out: pTGI (converted); summary of the method: as §1
SK-MEL-5 = assay: Growth inhibition of human SK-MEL-5 cells after 48 hrs by sulforhodamine B assay; details: SK-MEL-5, 48 h; for CC50: read-out: pLC50 (the source's name) (converted); for TGI: read-out: pTGI (converted); summary of the method: as §1
UACC-257 = assay: Growth inhibition of human UACC257 cells after 48 hrs by sulforhodamine B assay; details: UACC-257, 48 h; for CC50: read-out: pLC50 (the source's name) (converted); for TGI: read-out: pTGI (converted); summary of the method: as §2
IGROV-1 = assay: Growth inhibition of human IGROV1 cells after 48 hrs by sulforhodamine B assay; details: IGROV-1, 48 h; for CC50: read-out: pLC50 (the source's name) (converted); for TGI: read-out: pTGI (converted); summary of the method: as §1
OVCAR-5 = assay: Growth inhibition of human OVCAR5 cells after 48 hrs by sulforhodamine B assay; details: OVCAR-5, 48 h; for CC50: read-out: pLC50 (the source's name) (converted); for TGI: read-out: pTGI (converted); summary of the method: as §1
OVCAR-8 = assay: Growth inhibition of human OVCAR8 cells after 48 hrs by sulforhodamine B assay; details: OVCAR-8, 48 h; for CC50: read-out: pLC50 (the source's name) (converted); for TGI: read-out: pTGI (converted); summary of the method: as §1
RXF 393 = assay: Growth inhibition of human RXF393 cells after 48 hrs by sulforhodamine B assay; details: RXF 393, 48 h; for CC50: read-out: pLC50 (the source's name) (converted); for TGI: read-out: pTGI (converted); summary of the method: as §1
PC-3 = assay: Growth inhibition of human PC3 cells after 48 hrs by sulforhodamine B assay; details: PC-3, 48 h; for CC50: read-out: pLC50 (the source's name) (converted); for TGI: read-out: pTGI (converted); summary of the method: as §1
DU-145 = assay: Growth inhibition of human DU145 cells after 48 hrs by sulforhodamine B assay; details: DU-145, 48 h; for CC50: read-out: pLC50 (the source's name) (converted); for TGI: read-out: pTGI (converted); summary of the method: as §1
[5] = Growth inhibition of human Hs 578T cells after 48 hrs by sulforhodamine B assay; details: for CC50: read-out: pLC50 (the source's name) (converted); for TGI: read-out: pTGI (converted); summary of the method: as §1
MDA-MB-435 = assay: Growth inhibition of human MDA-MB-435 cells after 48 hrs by sulforhodamine B assay; details: MDA-MB-435, 48 h; for TGI: read-out: pTGI (converted); summary of the method: as §1
MCF7 [6] = assay: Growth inhibition of human MCF7 cells after 48 hrs by sulforhodamine B assay; details: MCF7, 48 h; for CC50: read-out: pLC50 (the source's name) (converted); for TGI: read-out: pTGI (converted); summary of the method: as §1

## COc1ccc(CNc2nc3cc(N)cc(N)c3nc2-c2ccccc2)cc1
NCI-H460
  growth at 100 µM: 0%
MCF7 [1]
  growth at 100 µM: 0%
SF-268 [2]
  growth at 100 µM: 0%
[3]
  GI50: 4.17 µM
  LC50: > 100 µM
  TGI: 15.8 µM
SR
  GI50: 4.07 µM
  LC50 (concentration giving 50% net cell death): > 100 µM
  TGI: > 100 µM
A549
  GI50: 21.4 µM
  LC50: > 100 µM
  TGI: 60.3 µM
NCI-H23
  GI50: 17 µM
  LC50 (50% net cell kill concentration): 70.8 µM
  TGI: 34.7 µM
NCI-H322M
  GI50: 22.9 µM
  LC50: > 100 µM
  TGI: 52.5 µM
COLO 205
  GI50: 15.5 µM
  LC50 (50% net cell kill): 74.1 µM
  TGI: 33.9 µM
HCT-116
  GI50: 14.5 µM
  LC50 (concentration causing 50% net cell death): 52.5 µM
  TGI: 27.5 µM
SW-620
  GI50: 12.9 µM
  CC50: 70.8 µM
  TGI: 30.2 µM
SF-268 [4]
  GI50: 9.77 µM
  LC50: 49 µM
  TGI: 21.9 µM
SF-295
  GI50: 17.8 µM
  LC50 (50% net cell kill): 58.9 µM
  TGI: 32.4 µM
SNB-19
  GI50: 41.7 µM
  LC50: > 100 µM
  TGI: > 100 µM
U-251
  GI50: 13.5 µM
  LC50 (50% net cell kill): 51.3 µM
  TGI: 26.3 µM
LOX IMVI
  GI50: 13.5 µM
  LC50: 55 µM
  TGI: 27.5 µM
SK-MEL-2
  GI50: 14.8 µM
  CC50: 57.5 µM
  TGI: 28.8 µM
SK-MEL-28
  GI50: 17.4 µM
  CC50: 60.3 µM
  TGI: 32.4 µM
SK-MEL-5
  GI50: 17.8 µM
  CC50: 56.2 µM
  TGI: 31.6 µM
UACC-257
  GI50: 16.2 µM
  CC50: 56.2 µM
  TGI: 30.2 µM
IGROV-1
  GI50: 12.9 µM
  CC50: 56.2 µM
  TGI: 26.9 µM
OVCAR-5
  GI50: 20.9 µM
  CC50: > 100 µM
  TGI: 45.7 µM
OVCAR-8
  GI50: 14.8 µM
  CC50: > 100 µM
  TGI: 39.8 µM
RXF 393
  GI50: 5.37 µM
  CC50: 44.7 µM
  TGI: 18.2 µM
PC-3
  GI50: 10.2 µM
  CC50: 72.4 µM
  TGI: 27.5 µM
DU-145
  GI50: 21.9 µM
  CC50: > 100 µM
  TGI: 57.5 µM
[5]
  GI50: 26.9 µM
  CC50: > 100 µM
  TGI: > 100 µM
MDA-MB-435
  GI50: 10 µM
  TGI: 21.9 µM
MDA-MB-435; read-out: pLC50 (the source's name) (converted)
  CC50: 46.8 µM
MCF7 [6]
  GI50: 13.2 µM
  CC50: 53.7 µM
  TGI: 26.3 µM

## COc1cc(CNc2nc3cc(N)cc(N)c3nc2-c2ccccc2)cc(OC)c1
NCI-H460
  growth at 100 µM: -1%
MCF7 [1]
  growth at 100 µM: -72%
SF-268 [2]
  growth at 100 µM: -28%
[3]
  GI50: 2.19 µM
  LC50: > 100 µM
  TGI: 6.17 µM
SR
  GI50: 3.8 µM
  LC50 (concentration giving 50% net cell death): > 100 µM
  TGI: > 100 µM
A549
  GI50: 33.1 µM
  LC50: > 100 µM
  TGI: > 100 µM
NCI-H23
  GI50: 16.2 µM
  LC50 (50% net cell kill concentration): > 100 µM
  TGI: > 100 µM
NCI-H322M
  GI50: 44.7 µM
  LC50: > 100 µM
  TGI: > 100 µM
COLO 205
  GI50: 2.4 µM
  LC50 (50% net cell kill): > 100 µM
  TGI: 6.03 µM
HCT-116
  GI50: 3.09 µM
  LC50 (concentration causing 50% net cell death): 72.4 µM
  TGI: 11.2 µM
SW-620
  GI50: 4.47 µM
  CC50: > 100 µM
  TGI: > 100 µM
SF-268 [4]
  GI50: 5.37 µM
  LC50: > 100 µM
  TGI: > 100 µM
SF-295
  GI50: 14.1 µM
  LC50 (50% net cell kill): 87.1 µM
  TGI: 35.5 µM
SNB-19
  GI50: 23.4 µM
  LC50: > 100 µM
  TGI: > 100 µM
U-251
  GI50: 5.13 µM
  LC50 (50% net cell kill): > 100 µM
  TGI: > 100 µM
LOX IMVI
  GI50: 4.47 µM
  LC50: > 100 µM
  TGI: 81.3 µM
SK-MEL-2
  GI50: 7.76 µM
  CC50: > 100 µM
  TGI: 40.7 µM
SK-MEL-28
  GI50: 1.78 µM
  CC50: > 100 µM
  TGI: 8.71 µM
SK-MEL-5
  GI50: 12.9 µM
  CC50: > 100 µM
  TGI: 41.7 µM
UACC-257
  GI50: 25.7 µM
  CC50: > 100 µM
  TGI: > 100 µM
IGROV-1
  GI50: 8.71 µM
  CC50: > 100 µM
  TGI: 56.2 µM
OVCAR-5
  GI50: 5.89 µM
  CC50: > 100 µM
  TGI: 29.5 µM
OVCAR-8
  GI50: 2.82 µM
  CC50: > 100 µM
  TGI: 8.13 µM
RXF 393
  GI50: 6.03 µM
  CC50: > 100 µM
  TGI: 58.9 µM
PC-3
  GI50: 3.02 µM
  CC50: > 100 µM
  TGI: 14.5 µM
DU-145
  GI50: 29.5 µM
  CC50: > 100 µM
  TGI: > 100 µM
[5]
  GI50: 8.51 µM
  CC50: > 100 µM
  TGI: > 100 µM
MDA-MB-435
  GI50: 2.14 µM
  TGI: 4.27 µM
MCF7 [6]
  GI50: 8.32 µM
  CC50: > 100 µM
  TGI: > 100 µM

Reference: ChEMBL document CHEMBL1137710, “Synthesis and in vitro antitumor activity of new quinoxaline derivatives” (2009)
